For series [1], the system named is Hepatitis B virus. Conditions: 1 mg/kg.
Series [2] concerns Mus musculus. The experiment in a line: Toxicity in HBV infected 1.3.32 transgenic mouse assessed as labored breathing, hunched posture at 5 mg/kg, iv after 24 hrs. The series is classed as organism-based. The arrangement: dose 5 mg/kg, route intravenous. Conditions: in vivo.
Series [3] concerns Hepatitis B virus. Conditions: 1 mg/kg. The source holds these as a separate data set.
Series [4] relates to Mus musculus. Kind of series: Toxicity in HBV infected 1.3.32 transgenic mouse liver assessed as hepatitis at 5 mg/kg, iv single dose after 24 hrs by rotine […] method. The series is classed as organism-based. The arrangement: dose 5 mg/kg, route intravenous. As to conditions: in vivo. An outline of the steps: (§1)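 Male HBV 1.3.32 transgenic mice, 8–12 weeks, HBeAg-matched. Each got a single i.v. dose in saline/mannitol: 1 mg/kg examined at day 1, 2 or 6, or 0.2, 1.0 or 5.0 mg/kg examined at 24 h. Diluent-only animals served as controls. Livers from representative mice were fixed in zinc-buffered formalin, embedded in paraffin and stained with H&E for pathology.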

The test system of series [5] is Mus musculus. Kind of series: Toxicity in HBV infected 1.3.32 transgenic mouse liver assessed as hepatitis at 1 mg/kg, iv single dose after 2 days by rotine […] method. Format: organism-based. The arrangement: dose 1 mg/kg, route intravenous. Conditions: in vivo, 48 h. An outline of the steps: as §1
For series [6], the system named is Mus musculus. Kind of series: Toxicity in 1.3.32 transgenic mouse liver assessed as serum alanine aminotransferase level at 1 mg/kg, iv after 2 days. Format: organism-based. More on the design: dose 1 mg/kg, route intravenous. As to conditions: in vivo, 48 h. An outline of the steps:
(§2)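 Serum ALT was read spectrophotometrically with Infinity ALT reagent against enzyme standards. Mice were HBV 1.3.32 transgenic males, 8–12 weeks, HBeAg-matched, with 3–4 per group. They received a single i.v. injection in 0.9% NaCl/mannitol: 1 mg/kg sampled at 1, 2, 3 or 6 days, or 0.2, 1 or 5 mg/kg sampled at 24 h. Controls got diluent only.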

Series [7] concerns Hepatitis B virus. As to conditions: 0.2 mg/kg.
Series [8] has as its system Hepatitis B virus. Kind of series: Antiviral activity against HBV infected in 1.3.32 transgenic mouse assessed as serum HBeAg level at 5 mg/kg, iv single dose after 24 hrs by ELISA. The series is classed as functional. An outline of the steps:
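Serum HBeAg and HBsAg were measured by ELISA in HBV 1.3.32 transgenic mice (male, 8-12 wk) after one i.v. dose in 0.9% NaCl/mannitol. Values are relative to control mice given diluent. 3-4 mice per group; mean ± SEM; Student's t test.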

Series [9] has as its system Hepatitis B virus. Conditions: 5 mg/kg.
In series [10] the test system is Mus musculus. Kind of series: Toxicity in 1.3.32 transgenic mouse assessed as serum alanine aminotransferase level liver at 1 mg/kg, iv after 6 days […]. Format: organism-based. The arrangement: dose 1 mg/kg, route intravenous. Conditions: in vivo, 144 h.
For series [11], the system named is Hepatitis B virus. Conditions: Liver, 1 mg/kg.
Series [12] deals with Hepatitis B virus. As to conditions: Liver, 1 mg/kg. This is another data set of the same source.
Series [13] concerns Mus musculus. The experiment in a line: Toxicity in HBV infected 1.3.32 transgenic mouse liver assessed as serum alanine aminotransferase level at 5 mg/kg, iv after 24 hrs. The series is classed as organism-based. More on the design: dose 5 mg/kg, route intravenous. As to conditions: in vivo. An outline of the steps: as §2
Series [14] has as its system Mus musculus. The experiment in a line: Toxicity in HBV infected 1.3.32 transgenic mouse liver assessed as hepatitis at 1 mg/kg, iv single dose after 6 days by rotine […] method. Format: organism-based. The arrangement: dose 1 mg/kg, route intravenous. As to conditions: in vivo, 144 h. An outline of the steps: as §1
Series [15] concerns Mus musculus. The experiment in a line: Toxicity in HBV infected 1.3.32 transgenic mouse liver assessed as hepatitis at 1 mg/kg, iv single dose after 1 day by rotine […] method. Format: organism-based. More on the design: dose 1 mg/kg, route intravenous. As to conditions: in vivo, 24 h. An outline of the steps:
as §1

For series [16], the system named is Mus musculus. Kind of series: Toxicity in HBV infected 1.3.32 transgenic mouse assessed as stress, ruffled fur at 5 mg/kg, iv after 24 hrs. Conditions: in vivo. The arrangement: dose 5 mg/kg, route intravenous. Format: organism-based.
Series [17] relates to Mus musculus. The experiment in a line: Toxicity in HBV infected 1.3.32 transgenic mouse liver assessed as hepatitis at 0.2 mg/kg, iv single dose after 24 hrs by rotine […] method. Format: organism-based. More on the design: dose 0.2 mg/kg, route intravenous. As to conditions: in vivo. An outline of the steps:
as §1

The subject of series [18] is Hepatitis B virus. As to conditions: 1 mg/kg. This is another data set of the same source.

The source made the active and inactive calls. The rule behind the calls is not given here.

`CC(C)C[C@H](NC(=O)[C@H](Cc1ccccc1)NC(=O)c1cnccn1)B(O)O` [BORTEZOMIB]: the inhibition entry in series [1] and in [7] was “inactive” in each case. Moreover, the Activity result in series [2] is “Toxic”; in series [4] it was “Non-toxic”; in series [5], “Non-toxic”; in series [6], “Toxic”; in series [8] it was 50%; in [10] it was “Non-toxic”. In addition, the Activity result was “Toxic” in series [13]; “Non-toxic” in series [14]; “Non-toxic” in series [15]; “Toxic” in series [16]; “Non-toxic” in series [17]. For the same molecule, the inhibition result in series [3], in series [9], in series [11], in series [12] and in series [18] was “Active” throughout.

The record behind these values is ChEMBL document CHEMBL1212793, “Bortezomib inhibits hepatitis B virus replication in transgenic mice” (Antimicrob Agents Chemother, 2010).
